# Screens from PubChem.
# Rows were chosen to be rich in hits. Some 11% of all compounds tested hit in one or more screens of this group.
# Diaph inh CS – diaphorase inhibitors and chemical oxidizers, primary screen, counter-screen for diaphorase-coupled primary assays, biochemical, uHTS, resorufin fluorescence; diaphorase resazurin-to-resorufin fluorescence, NADH, 16 min; bacterial (C. kluyveri) enzyme, not human; inhibition, % at 20 µM; 190,000 tested, 0.69% active;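 active = primary screen inhibition at 20 µM above a set limit, cut at about 50% in these data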;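 also: plate controls were DMSO with full reaction for no effect and wells lacking NADH for full effect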
#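 Assay system: diaphorase enzyme from Clostridium kluyveri; Input: enzyme working solution with 0.14 U/mL diaphorase; Timing: 16 min at room temperature; Technique: resorufin fluorescence, excitation 544 nm, emission 590 nm; Benchmarks: positive control minus NADH, DMSO neutral control.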
# L major viab – Leishmania major promastigote growth inhibition, primary screen; 200,000 tested, 9% active; Leishmania major promastigotes, resazurin fluorescence viability; inhibition, % at 10 µM; AID 1063, 2008;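 also: promastigotes grown with compound for 44 hours at 28 °C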
# G6PDH counter – L. mesenteroides G6PDH inhibitors, counter-screen for G6PDH-coupled screening assays, biochemical, Leuconostoc mesenteroides enzyme | glucose-6-phosphate dehydrogenase [Leuconostoc mesenteroides] | Purified L. mesenteroides G6PDH, diaphorase/resazurin coupled fluorescence, 45 min | inhibition, % at 5 µM | 200,000 tested, 0.12% active | AID 1020, 2008
# WT yeast gro inh – growth inhibition of WT strain, primary screen, mitochondrial fusion inhibitor project, WT and mutant strains, chemical genetic. mitochondrial fusion phenotypic screen. inhibition, % at 10 µM. 190,000 tested, 2.1% active; in the data active = inhibition above about 58%; tested in S. cerevisiae
# Diaph act CS – compounds boosting diaphorase resazurin reduction – biochemical, uHTS, resorufin fluorescence, counter-screen for diaphorase-coupled primary assays, primary screen. Diaphorase/resazurin coupled assay, 16 min; hits give high values; 1 = vehicle wells, 0 = NADH-free wells. activation factor at 20 µM. 190,000 tested, 0.005% active. AID 1229, 2008;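 active = diaphorase activity raised at least twofold by the compound at 20 µM; inactive = activation factor below 2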
#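 Material: purified diaphorase enzyme from Clostridium kluyveri; Also added: 0.114 mM NADH and 0.1 mM resazurin, final amounts; Doses: single compound dose of 20 µM, 1% DMSO final; Times: 16 min enzyme reaction, ambient temperature; Detection: resorufin fluorescence, excitation 544 nm, emission 590 nm; Measure: increased resorufin signal from activators or reducing compounds.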
# * marks the source's active call; other numbers are inactive results; . = no result shown. Rule as the data show it, unless noted: active = inhibition above about 50%; inactive = the rest.
SMILES,Diaph inh CS,L major viab,G6PDH counter,WT yeast gro inh,Diaph act CS
CC1(C)CC(=O)C2=C(C1)Nc1ccccc1NC2c1ccc2c(c1)OCO2 (centres undefined),20,51*,10,-18,0.8
O=C(NC1CCCC1)c1cccc(NC(=O)c2ccco2)c1,-11,86*,8,-20,1.1
COc1ccc(C2c3cc(OC)c(OC)cc3CCN2C2CC(=O)N(c3ccccc3)C2=O)cc1OC (centres undefined),19,-6,2,-20,0.8
COc1ccc(NC(=S)Nc2ccc3nccnc3c2)cc1,65*,5,15,14,0.3
Cn1c(-c2ccc3c(c2)OCO3)cnc1NCc1cccc(Cl)c1,8,93*,10,51,0.9
COc1cc2nc(C3CCC3)nc(N3CCN(c4ccccn4)CC3)c2cc1OC,8,54*,-4,30,0.9
COc1ccc2c(c1OC)C(=O)NC(C)=C(C(=O)OC(C)(C)C)C2O (centres undefined),-6,8,28,-14,1.1
CCCCCCCCCC(=O)N/N=C/c1ccc(C)s1,22,-6,12,.,0.8
Cn1c(-c2ccc3c(c2)OCO3)cnc1NC(=O)CCC(=O)NCCc1ccccc1,-1,-1,-1,13,1
CCc1ccc2[nH]c(=O)c(C(c3nnnn3Cc3ccccc3)N3CCOCC3)cc2c1 (centres undefined),3,96*,20,18,1
CCCCCC(=O)Nc1nc(C)c(-c2csc(Nc3cc(Cl)ccc3OC)n2)s1,21,62*,3,1,0.8
Nc1nc(-c2ccc3ccccc3c2)c(C2(O)C(=O)Nc3c(Br)cc(F)cc32)s1 (centres undefined),0,-5,3,10,1
COC(=O)c1cccc(NC(=S)Nc2cccc(Cl)c2C)c1,4,5,-7,11,1
CCCN(CCC)CC(O)Cn1cc(/C=C/C(=O)c2cccs2)c2ccccc21 (centres undefined),8,64*,-14,15,0.9
O=[N+]([O-])c1ccccc1N/N=C1\CC2CC=CC12 (centres undefined),61*,-9,-1,3,0.4
CN(c1cccc(NC(=O)c2ccc(C(C)(C)C)cc2)c1)S(C)(=O)=O,0,17,15,23,1
C/C(=N\Nc1nc(N2CCCCCC2)nc(N2CCCCCC2)n1)c1ccccc1,11,51*,-3,65*,0.9
Cc1ccc2nc(NC(=O)C3CCCN(S(=O)(=O)c4cccc5nsnc45)C3)sc2c1 (centres undefined),36,49,2,65*,0.6
Nc1nonc1C(=O)N/N=C/c1ccc(-c2ccc(Cl)c(C(=O)O)c2)o1,-1,-5,-1,-6,1
CCOc1ccc(-c2c[n+]3c(n2-c2ccccc2)CCCCC3)cc1,14,100*,6,3,0.9
O=C(Nc1ccc(C2CC2(Cl)Cl)cc1)c1ccccc1Br (centres undefined),6,83*,13,38,0.9
Cc1cc(C)c2c(CN3CCN(C/C=C/c4ccccc4)CC3)cc(=O)oc2c1,11,14,-5,50,0.9
Cc1ccc(N2C(S)=C(C#N)C(=O)NC2c2cccs2)cc1 (centres undefined),10,61*,20,-8,0.9
OCCN1CCN(CCSc2ccccc2)CC1,-8,56*,2,-1,1.1
CCC(=O)N1CCc2cc(S(=O)(=O)NCCCN(CC)Cc3ccccc3)ccc21,13,55*,4,2,0.9
SMILES,Diaph inh CS,L major viab,G6PDH counter,WT yeast gro inh,Diaph act CS
O=[N+]([O-])c1ccc(CN2CCOCCOCCN(Cc3ccc([N+](=O)[O-])cc3)CCOCC2)cc1,9,80*,-8,3,0.9
CC(C)COc1ccc(C(=O)CCN2CCCCC2)cc1,-6,96*,10,10,1.1
Cc1cccc(NC(=O)N2CCN(Cc3ccc4c(c3)OCO4)CC2)c1C,-5,56*,7,6,1.1
N#CC(C(=O)OC1CCCCC1)c1nc2ccccc2nc1N1CCOCC1 (centres undefined),24,29,6,-4,0.8
CCCCNC(=S)NNC(=O)c1cccnc1,4,-6,-2,-11,1
O=C(C1CCN(Cc2cn[nH]c2-c2ccc(F)cc2F)CC1)N1CCOCC1,21,-2,13,-11,0.8
O=S(=O)(NCCN1CCOCC1)c1ccc(Cl)s1,3,-1,10,-10,1
O=C(c1cc(-c2ccccc2)on1)N1CCN(C(=O)c2ccco2)CC1,10,-7,6,-11,0.9
CCC(C)NC(=O)C(CCSC)NC(=O)c1ccccc1 (centres undefined),7,-1,8,6,0.9
Cc1cc(C)c2c(N)c(C(=O)c3ccc(Cl)c(Cl)c3)sc2n1,-7,100*,0,11,1.1
Cc1csc(NC(=O)c2c(O)c3c(n(CC(C)C)c2=O)CCCC3)n1,11,3,-46,63*,0.9
CCOC(=O)C(=O)N=Nc1c(O)n(C)c2ccccc12,6,-3,9,-8,0.9
C/C(CCC(C)C)=N\Nc1cc(C)c2ccccc2n1,12,67*,6,11,0.9
COc1ccccc1N(Cc1ccccc1)S(=O)(=O)c1cccc(C(=O)Nc2ccc(C(C)=O)cc2)c1,10,75*,7,-9,0.9
CCC(=O)Nc1cccc2cccnc12,8,-6,14,-4,0.9
COc1ccc(CNCC(O)COCc2cccs2)cc1 (centres undefined),11,88*,-1,-8,0.9
CCN(CCNCC(O)COCc1ccc(Cl)cc1)c1cccc(C)c1 (centres undefined),12,25,-8,62*,0.9
CCOC(=O)c1c(CN(C)C)n(-c2ccc(C)cc2)c2cc(Br)c(O)cc12,34,30,-6,-7,0.7
C=CCn1c(=O)c2c3c(sc2n2c(Nc4ccc(OC)cc4)nnc12)CCCC3,24,38,-25,53,0.8
Cc1ccc(N2C(=O)NC(C(F)(F)F)(C(F)(F)F)C3=C2CC(C)(C)CC3=O)cc1,5,51*,11,-4,0.9
O=C(c1ccccc1Sc1c(Cl)cccc1[N+](=O)[O-])N1CCOCC1,12,-3,-3,-2,0.9
COC(=O)N/N=C/c1c(C)nn(-c2cccc(Cl)c2)c1Cl,7,26,27,-3,0.9
Cc1ccc(NC(=O)C2CCN(S(=O)(=O)c3c(C)noc3/C=C/c3ccco3)CC2)nc1,22,16,-20,-1,0.8
COc1ccc(N2CCN(c3ncnc4c3nnn4Cc3ccccc3Cl)CC2)cc1,0,-1,8,5,1
CCN1CCN(c2cc(C)c3cc(NC(=S)N(CC)CC)ccc3n2)CC1,-17,7,0,8,1.2
